Bioassay records as filed in PubChem.
Sampled rows, rich in hits. Any-hit rate of the full collection: about 6.9%.
PTK2B oligo ant = antagonists of human Pyk2 oligomerization. Q293 cells, Pyk2 FERM NanoBiT luminescence; active compounds read low. z-score (the deposit names both 25 µM and 10 µM). 99,000 compounds, 0.83% hits;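 active means Z-score of -3 or lower, scaled per plate to the spread of control and sample wells; inactive means z-score above -3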;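 further: negative z-score means lost luminescence so less FERM oligomerization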
Target sequence (Q14289 whole entry, looked up): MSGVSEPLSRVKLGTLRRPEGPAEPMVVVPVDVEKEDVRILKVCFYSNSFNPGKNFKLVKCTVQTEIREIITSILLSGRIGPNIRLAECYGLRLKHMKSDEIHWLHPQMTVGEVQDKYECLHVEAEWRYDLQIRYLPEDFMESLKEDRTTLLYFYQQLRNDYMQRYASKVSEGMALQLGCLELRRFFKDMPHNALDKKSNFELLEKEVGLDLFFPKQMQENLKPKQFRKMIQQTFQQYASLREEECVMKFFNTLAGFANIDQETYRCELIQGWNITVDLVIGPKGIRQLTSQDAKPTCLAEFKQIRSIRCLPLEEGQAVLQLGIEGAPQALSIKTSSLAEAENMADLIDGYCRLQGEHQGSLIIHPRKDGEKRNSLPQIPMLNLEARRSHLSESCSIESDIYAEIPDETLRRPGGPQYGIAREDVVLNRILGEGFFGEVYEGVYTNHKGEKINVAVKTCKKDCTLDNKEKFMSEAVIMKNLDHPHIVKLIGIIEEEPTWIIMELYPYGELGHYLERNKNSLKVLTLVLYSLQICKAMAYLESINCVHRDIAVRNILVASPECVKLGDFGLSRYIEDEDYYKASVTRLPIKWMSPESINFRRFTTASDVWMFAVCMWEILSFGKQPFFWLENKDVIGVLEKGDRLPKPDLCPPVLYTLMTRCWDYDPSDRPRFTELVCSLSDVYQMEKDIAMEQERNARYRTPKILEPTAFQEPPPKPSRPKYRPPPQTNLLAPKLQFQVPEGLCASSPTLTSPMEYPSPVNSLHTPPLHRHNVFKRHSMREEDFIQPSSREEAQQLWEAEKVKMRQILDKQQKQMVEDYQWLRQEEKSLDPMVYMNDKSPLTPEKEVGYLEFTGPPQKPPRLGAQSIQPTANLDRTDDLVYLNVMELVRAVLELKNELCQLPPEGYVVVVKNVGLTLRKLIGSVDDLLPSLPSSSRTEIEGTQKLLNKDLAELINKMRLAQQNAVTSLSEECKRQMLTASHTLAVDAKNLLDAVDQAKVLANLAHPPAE
PostGolgi yeast = growth inhibition of a yeast mutant, post-Golgi transport screen | post-Golgi transport phenotypic cell assay | inhibition, % at 10 µM | 98,000 compounds, 0.9% hits;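 further: yeast cells grown in 1536-well plates; yeast grown about 18 h at 30C before absorbance read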
tolC growth inh = blocks growth of E. coli BW25113 tolC mutant; OD615; AID 573; growth inhibition, % at 10 µM (by protocol); 65,000 compounds, 2.2% hits;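 active means growth inhibition at or above a cutoff equal to the mean over every tested compound plus 3 SD, cut at about 60% in these data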;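 further: growth measured after 20 h incubation at 37 °C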
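Test system: E. coli BW25113 ΔtolC::kan bacteria | Medium: Kanamycin-containing LB broth (50 µg/mL) | Dosing: One dose of 10 µM final | Times: 20 h incubation with compound, 37 °C | Detection: Optical density read at 615 nm | Read-out basis: Percent growth inhibition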
FAK inh = inhibitors of human focal adhesion kinase; biochemical FAK kinase activity assay; Q05397; 97,000 compounds, 0.84% hits; inhibition, %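 (tested at 7 µM)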; AID 727; in the data active means inhibition above about 19%
Calb biofilm kill = kills Candida albicans biofilms; 85,000 compounds, 0.14% hits; C. albicans biofilm + clotrimazole, Alamar Blue; inhibition, % at 6 µM;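 active means inhibition above 20%; inactive means inhibition below 20%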;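 further: preformed 24 hr biofilms exposed to compound for 48 hr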
PostGolgi ctrl = inhibits growth of the yeast control strain; efflux-deficient yeast background strain, growth absorbance A615, 16 h; inhibition, % at 10 µM; 98,000 compounds, 5% hits; AID 738
Hits are given with their value. Unless noted, no stated cut-off is given here; in the data, active means inhibition above about 30%; inactive means the rest.

Results for CN1CC(=O)N(CCOc2ccccc2)C1=O ?
PTK2B oligo ant: inactive; PostGolgi yeast: inactive; tolC growth inh: inactive; Calb biofilm kill: inactive; PostGolgi ctrl: inactive

How did N#Cc1cn(Cc2cccc(Cl)c2)c2ccccc12 do in these assays?
PTK2B oligo ant: inactive; PostGolgi yeast: inactive; tolC growth inh: 97; FAK inh: inactive; Calb biofilm kill: inactive; PostGolgi ctrl: inactive

How did Cc1ccc(N(CC(N)=O)C2SC(=O)NC2=O)cc1 (stereo unspecified) do in these assays?
Calb biofilm kill: inactive

How did O=c1c(-c2ccc3c(c2)OCCO3)coc2cc(O)cc(O)c12 do in these assays?
PTK2B oligo ant: -3.7; PostGolgi yeast: inactive; tolC growth inh: inactive; FAK inh: inactive; Calb biofilm kill: inactive; PostGolgi ctrl: inactive

What do the screens show for `Cc1ccc(NC(=O)CC2S/C(=N/c3nccs3)N(C)C2=O)c(C)c1` (stereo unspecified)?
PTK2B oligo ant: inactive; PostGolgi yeast: inactive; FAK inh: inactive; Calb biofilm kill: inactive; PostGolgi ctrl: 32

How did CSc1ncc2c(n1)-c1cc(C)ccc1SC2 do in these assays?
PTK2B oligo ant: inactive; PostGolgi yeast: inactive; FAK inh: inactive; Calb biofilm kill: inactive; PostGolgi ctrl: inactive

What do the screens show for `CCSc1oc(-c2ccccc2)nc1S(=O)(=O)c1ccccc1`?
PTK2B oligo ant: inactive; PostGolgi yeast: inactive; tolC growth inh: 69; FAK inh: inactive; Calb biofilm kill: inactive; PostGolgi ctrl: inactive

Results for COc1ccc(-n2c(SCC(N)=O)nc3sc4c(c3c2=O)CCN(C)C4)cc1 ?
PTK2B oligo ant: inactive; PostGolgi yeast: inactive; tolC growth inh: inactive; Calb biofilm kill: inactive; PostGolgi ctrl: inactive

Results for Cc1ccc(CNC(=O)CCC(=O)c2cccs2)cc1 ?
PTK2B oligo ant: inactive; PostGolgi yeast: inactive; FAK inh: inactive; PostGolgi ctrl: inactive

Results for c1ccc2c(c1)nc1n2CCS1 ?
PTK2B oligo ant: inactive; PostGolgi yeast: inactive; tolC growth inh: inactive; FAK inh: inactive; Calb biofilm kill: inactive; PostGolgi ctrl: inactive

What do the screens show for `Cc1ccc(Nc2nc3c(s2)CCC3)c(C)c1`?
PTK2B oligo ant: inactive; FAK inh: inactive; Calb biofilm kill: inactive

How did Cc1ccc(NS(=O)(=O)c2cc(C(=O)N3CCc4ccccc4C3)ccc2Cl)cc1 do in these assays?
PTK2B oligo ant: inactive; PostGolgi yeast: 35; FAK inh: inactive; PostGolgi ctrl: 64

Results for COc1ccc(Cl)cc1C(=O)CSc1nnnn1C1CCCC1 ?
PTK2B oligo ant: inactive; PostGolgi yeast: inactive; tolC growth inh: inactive; FAK inh: inactive; Calb biofilm kill: inactive; PostGolgi ctrl: 35

How did Clc1cccc(CON/C=N/c2ncnc3sccc23)c1 do in these assays?
PTK2B oligo ant: inactive; PostGolgi yeast: inactive; FAK inh: inactive; PostGolgi ctrl: 35

How did Cn1c(=O)oc2cc(S(=O)(=O)NCCN3CCc4ccccc4C3)ccc21 do in these assays?
PostGolgi yeast: inactive; tolC growth inh: inactive; Calb biofilm kill: inactive; PostGolgi ctrl: inactive

How did Cc1ccc(C(=O)Nc2nc3ccccc3n2CCN2CCCC2)cc1 do in these assays?
PTK2B oligo ant: inactive; PostGolgi yeast: inactive; tolC growth inh: inactive; FAK inh: inactive; Calb biofilm kill: inactive; PostGolgi ctrl: inactive

How did Cc1ccc(C)c(S(=O)(=O)Nc2ccccc2C(=O)Nc2cc(C)on2)c1 do in these assays?
PTK2B oligo ant: inactive; PostGolgi yeast: inactive; tolC growth inh: inactive; Calb biofilm kill: inactive; PostGolgi ctrl: inactive

What do the screens show for `CCOc1ccccc1N1CCN(Cc2ccc(Br)s2)CC1`?
PTK2B oligo ant: inactive; PostGolgi yeast: inactive; tolC growth inh: 97; FAK inh: inactive; PostGolgi ctrl: inactive

Results for O=S(=O)(NC1CCCC1)c1ccc(S(=O)(=O)N(Cc2cccs2)CC2CCCO2)cc1 (stereo unspecified) ?
PTK2B oligo ant: inactive; PostGolgi yeast: inactive; tolC growth inh: 64; FAK inh: inactive; Calb biofilm kill: inactive; PostGolgi ctrl: inactive

Results for Cc1noc(C)c1COC(=O)c1cc(C)n(-c2ccccc2)c1C ?
PTK2B oligo ant: -3.1; PostGolgi yeast: inactive; tolC growth inh: 93; FAK inh: inactive; Calb biofilm kill: inactive; PostGolgi ctrl: inactive

What do the screens show for `COC(C(=O)Nc1ccc(F)c(F)c1)c1ccccc1` (stereo unspecified)?
PTK2B oligo ant: inactive; FAK inh: inactive; Calb biofilm kill: inactive

What do the screens show for `Cn1nc(C(=O)N2CCCC2)c2ccccc2c1=O`?
PTK2B oligo ant: inactive; PostGolgi yeast: inactive; tolC growth inh: inactive; FAK inh: inactive; Calb biofilm kill: inactive; PostGolgi ctrl: 30

What do the screens show for `Cc1ccccc1NC(=O)/C(=C/c1ccccc1)c1ccccc1`?
PTK2B oligo ant: inactive; PostGolgi yeast: inactive; FAK inh: inactive; PostGolgi ctrl: 31

How did C=CCn1c(SCC(=O)Nc2sc(C)c(C)c2C(=O)OCC)nnc1-c1sc(N)nc1C do in these assays?
PTK2B oligo ant: -4.5; PostGolgi yeast: inactive; tolC growth inh: inactive; FAK inh: inactive; Calb biofilm kill: inactive; PostGolgi ctrl: inactive

Results for CCOC(=O)c1c(-c2ccccc2)nc2ccc(C)cn12 ?
PTK2B oligo ant: inactive; PostGolgi yeast: inactive; FAK inh: inactive; PostGolgi ctrl: 31

Results for CN(C)S(=O)(=O)c1ccc(C(=O)Nc2ccc(OCC(=O)N3CCOCC3)cc2)cc1 ?
PTK2B oligo ant: inactive; PostGolgi yeast: inactive; tolC growth inh: inactive; FAK inh: inactive; Calb biofilm kill: inactive; PostGolgi ctrl: inactive

How did Nc1nc2n(n1)C(c1cccc(Br)c1)CC(c1ccccc1)N2 (stereo unspecified) do in these assays?
PostGolgi yeast: inactive; tolC growth inh: inactive; FAK inh: inactive; Calb biofilm kill: inactive; PostGolgi ctrl: inactive

How did COC(=O)c1sc2cc(C(F)(F)F)cnc2c1-c1ccccc1 do in these assays?
PTK2B oligo ant: inactive; PostGolgi yeast: inactive; FAK inh: inactive; PostGolgi ctrl: 45

What do the screens show for `Cc1cccc(N2CCN(C(=O)Cc3ccc(Br)cc3)CC2)c1C`?
PTK2B oligo ant: inactive; PostGolgi yeast: inactive; FAK inh: inactive; Calb biofilm kill: inactive; PostGolgi ctrl: 46

What do the screens show for `O=C(Cn1nnc(-c2ccc(S(=O)(=O)N3CCCC3)cc2)n1)NCC1CCCO1` (stereo unspecified)?
PTK2B oligo ant: inactive; PostGolgi yeast: 33.8; tolC growth inh: inactive; FAK inh: inactive; Calb biofilm kill: inactive; PostGolgi ctrl: inactive

What do the screens show for `C=CCn1c(SCC(N)=O)nnc1-c1cc(Br)ccc1O`?
PTK2B oligo ant: inactive; PostGolgi yeast: inactive; tolC growth inh: inactive; FAK inh: inactive; Calb biofilm kill: inactive; PostGolgi ctrl: inactive

Results for O=C1c2ccccc2NC(c2c(Cl)cccc2Cl)N1Cc1ccccc1 (stereo unspecified) ?
PTK2B oligo ant: inactive; PostGolgi yeast: 65; FAK inh: inactive; Calb biofilm kill: inactive; PostGolgi ctrl: 42

Results for CC(CCc1ccccc1)NC(=O)C(Cc1ccccc1)NS(=O)(=O)c1cccs1 (stereo unspecified) ?
PTK2B oligo ant: inactive; PostGolgi yeast: inactive; FAK inh: inactive; Calb biofilm kill: 33; PostGolgi ctrl: inactive

Results for O=C(CNS(=O)(=O)c1cccs1)N1CCCC1 ?
PTK2B oligo ant: inactive; PostGolgi yeast: inactive; tolC growth inh: inactive; Calb biofilm kill: inactive; PostGolgi ctrl: inactive

What do the screens show for `CCn1nc(NC(=O)c2cccnc2)c2cc3ccccc3nc21`?
PTK2B oligo ant: inactive; PostGolgi yeast: inactive; tolC growth inh: inactive; FAK inh: inactive; Calb biofilm kill: inactive; PostGolgi ctrl: inactive

What do the screens show for `O=C(CCn1c(=O)oc2ccccc21)N1CCN(C(c2ccccc2)c2ccccc2)CC1`?
PTK2B oligo ant: inactive; PostGolgi yeast: inactive; tolC growth inh: 64; FAK inh: inactive; Calb biofilm kill: inactive; PostGolgi ctrl: 36
